# How the values were obtained:
# [1] = system: MCF7; test: Cytotoxicity against human MCF7 cells assessed as cell viability after 48 hrs by MTS assay; format: functional, cell-based; details: MCF7, 48 h
# Procedure, shortened: (§1)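 Cells grown in RPMI-1640 or DMEM with 10% FBS at 37 °C, 5% CO2. Seeded, incubated 12 h, then exposed to a range of concentrations in triplicate for 48 h. Viability read by MTS reduction to formazan. IC50 calculated by Reed and Muench method; cis-platin positive control.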
# [2] = Cytotoxicity against human SMMC7721 cells assessed growth inhibition at 40 uM after 48 hrs by MTS assay relative to control; format: functional; details: SMMC-7721, 48 h, read-out: GI
# Procedure, shortened: (§2)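 Cultured in RPMI-1640 or DMEM with 10% FBS at 37 °C under 5% CO2. Cells seeded, given 12 h at 37 °C, then treated with compound at 40 μM for 48 h. Growth inhibition measured by MTS assay (formazan colorimetry).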
# [3] = Cytotoxicity against human HL60 cells assessed as cell viability after 48 hrs by MTS assay; format: functional, cell-based; details: HL-60, 48 h; procedure, shortened: as §1
# [4] = Cytotoxicity against human SMMC7721 cells assessed as cell viability after 48 hrs by MTS assay; format: functional, cell-based; details: SMMC-7721, 48 h; procedure, shortened: as §1
# [5] = system: A549; test: Cytotoxicity against human A549 cells assessed growth inhibition at 40 uM after 48 hrs by MTS assay relative to control; format: functional; details: A549, 48 h, read-out: GI; procedure, shortened: as §2
# [6] = Cytotoxicity against human HL60 cells assessed growth inhibition at 40 uM after 48 hrs by MTS assay relative to control; format: functional; details: HL-60, 48 h, read-out: GI; procedure, shortened: as §2
# [7] = system: RAW264.7; test: Inhibition of LPS-induced NO production in mouse RAW264.7 cells at 25 uM preincubated with compound followed by LPS challenge measured after 18 hrs by Griess method; format: functional, cell-based
# Procedure, shortened: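 RAW264.7 macrophages seeded at 2 × 10^5 cells/well and treated with serial compound dilutions (maximum 25 μM), then stimulated with LPS 1 μg/mL for 18 h. Supernatant nitrite measured with Griess reagents, absorbance 550 nm. MG-132 positive control. Viability checked in parallel by MTT to exclude cytotoxic interference.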
# [8] = system: SW480; test: Cytotoxicity against human SW480 cells assessed as cell viability after 48 hrs by MTS assay; format: functional, cell-based; details: SW480, 48 h; procedure, shortened: as §1
# [9] = system: A549; test: Cytotoxicity against human A549 cells assessed as cell viability after 48 hrs by MTS assay; format: functional, cell-based; details: A549, 48 h; procedure, shortened: as §1
SMILES,IC50 [1] [µM],inhibition of growth at 40 µM [2] [%],IC50 [3] [µM],IC50 [4] [µM],inhibition of growth at 40 µM [5] [%],inhibition of growth at 40 µM [6] [%],IC50 [7] [µM],IC50 [8] [µM],IC50 [9] [µM]
C=C1C(=O)[C@]23C[C@@H]1CC[C@H]2C12[C@H](OC)O[C@@H](O)[C@@H]1C(C)(C)CC[C@@H]2OC3=O (stereo partly specified),3.2,> 50,3.2,5,> 50,> 50,1.56,4.6,3.4
C=C1C(=O)[C@]23C[C@@H]1C[C@@H](O)[C@H]2[C@@]12CO[C@@H](O)[C@@H]1C(C)(C)CC[C@@H]2OC3=O,14,> 50,10.3,11.4,> 50,> 50,3.56,10.9,14.3
C=C1C(=O)[C@]23C[C@@H]1CC[C@H]2C12[C@@H](OC)O[C@@H](O)[C@@H]1C(C)(C)CC[C@@H]2OC3=O (stereo partly specified),3.9,> 50,3.5,4.7,> 50,> 50,1.36,3.9,1.2
C=C1C(=O)[C@]23C[C@@H]1C[C@@H](O)[C@H]2C12CO[C@@H]4OC[C@](C)(CC[C@@H]1OC3=O)[C@@H]42 (stereo partly specified),13.7,> 50,14.3,12.5,> 50,> 50,3.51,> 40,10.2
C=C1C(=O)[C@@]23C[C@@H]1C[C@H]1O[C@@H]4OC[C@]5([C@H](CCC(C)(C)[C@@H]45)OC2=O)[C@H]13,14,> 50,15.4,15.8,> 50,> 50,4.93,15.2,14
C=C1C(=O)[C@]23C[C@@H]1CC[C@H]2C12CO[C@@H](O)[C@@H]1C(C)(C)[C@@H](O)C[C@@H]2OC3=O (stereo partly specified),15.7,> 50,9.2,9.8,> 50,> 50,3.53,5.5,13.3
C=C1C(=O)[C@]23C[C@@H]1CC[C@H]2C12C(O)O[C@@H](O)[C@@H]1C(C)(C)CC[C@@H]2OC3=O (stereo partly specified),> 40,> 50,16.8,31.8,> 50,> 50,7.42,14.8,39
C=C1C(=O)[C@]23C[C@@H]1CC[C@H]2[C@@]12CO[C@@H](O)[C@@H]1C(C)(C)CC[C@@H]2OC3=O,3.4,> 50,2.1,3.3,> 50,> 50,0.74,1.7,2.1
C=C1C(=O)[C@]23C[C@@H]1CC[C@H]2C12C(O)O[C@@H](OC)[C@@H]1C(C)(C)CC[C@@H]2OC3=O (stereo partly specified),2.4,> 50,3,4.2,> 50,> 50,1.47,3.2,3.9

# Reference: ChEMBL document CHEMBL3779809, “Bioactive Enmein-Type ent-Kaurane Diterpenoids from Isodon phyllostachys” (J Nat Prod, 2016)
